Results on nine compounds are retold here after ChEMBL document CHEMBL1133019, “Synthesis, spectroscopy, and cytotoxicity of glycosylated acetogenin derivatives as promising molecules for cancer therapy” (J Med Chem, 2000).

Assay [1] is described as follows: Cytotoxic activity against human epidermoid carcinoma cells (KB). In kind it is functional. In short, it runs like this:
(§1)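 Adherent monolayers seeded 24 h before treatment; 3-fold serial dilutions added; 72 h at 37 °C, humidified 5% CO2. Cells formol-fixed, methylene blue stained, washed, dye released with 0.1 M HCl, absorbance at 620 nm. Proliferation as % of acetogenin-free control; EC50 (50% growth inhibition) read from dose-response curves.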

The subject of assay [2] is L1210. As to the kind of experiment: Cell Cycle inhibition against mouse lymphocytic leukemia cells (L1210) at 10 uM. In kind it is functional. In a few lines: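 L1210 cells cultured 24 h with compound, alongside a compound-free control flask; BrdU added after 15 min. Cells ethanol-permeabilized, stained with rat anti-BrdU then FITC goat secondary, counterstained with propidium iodide, analysed by flow cytometry. Percentage of cells in each cell-cycle phase calculated from histograms.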

Assay [3] relates to L1210. Description: Cytotoxic activity against mouse lymphocytic leukemia cells (L1210). The class given is functional, cell-based. In short, it runs like this:
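L1210 in RPMI 1640 with 10% FBS, 2 mM L-glutamine, penicillin/streptomycin; doubling time about 13 h. Exponentially growing cells (1 × 10^4/well) exposed 72 h at 37 °C to drug dilutions prepared from DMSO solutions in medium. Coulter counter cell counts, triplicates, as % of triplicate controls; IC50 from residual cells vs concentration on semilog scale.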

For assay [4], the system named is Vero. Description: Cytotoxic activity against african green monkey (Cercopithecus aethiops) kidney epithelial cells (VERO). The class given is functional, cell-based. As to conditions: Chlorocebus sabaeus. In a few lines:
as §1

One may read the pEC50 as −log10 of the EC50, conventionally taken in molar units. Broadly, the inhibition is the percentage by which the read-out fell short of the control.

pEC50: −log10 of the molar value. Where “and” joins values, the source holds several entries; their conditions need not be identical. Identical values can stand only once. Some results are limits rather than exact numbers.

As to `CCCCCC[C@H](O)CCC[C@H](OC[C@H]1O[C@@H](O)[C@H](O)[C@@H](O)[C@@H]1O)[C@H]1CC[C@H]([C@H]2CC[C@H]([C@H](O)CCCCCCCCCCCCC3C[C@H](C)OC3=O)O2)O1` (some centres not stated), the negative logarithm of the EC50 (pEC50) in assay [1] is 8.05; in assay [3] (l1210), 8.00 and 7.10. Also, the inhibition at 10 µM in assay [2] is 54%.

With `CCCCCC[C@@H](CCC[C@H](OC(C)=O)[C@H]1CC[C@H]([C@H]2CC[C@H]([C@@H](CCCCCCCCCCCCC3=C[C@H](C)OC3=O)OC(C)=O)O2)O1)OC[C@H]1O[C@@H](OC(C)=O)[C@H](OC(C)=O)[C@@H](OC(C)=O)[C@@H]1OC(C)=O`, the pEC50 in assay [1] is 9.02; in assay [3] (Mus musculus, L1210), 6.52; in assay [4] it was 7.70.

In the case of `CCCCCC[C@H](O)CCC[C@H](OC[C@H]1O[C@@H](O)[C@H](O)[C@@H](O)[C@@H]1O)[C@H]1CC[C@H]([C@H]2CC[C@H]([C@@H](CCCCCCCCCCCCC3=C[C@H](C)OC3=O)OC[C@H]3O[C@@H](O)[C@H](O)[C@@H](O)[C@@H]3O)O2)O1`, the pEC50 was 5.98 in assay [1]; 5.00 in assay [3] (Mus musculus, L1210); 5.98 in assay [4].

As for `CCCCCC[C@H](O)CCC[C@H](OC[C@H]1O[C@@H](OCc2ccccc2)[C@H](OCc2ccccc2)[C@@H](OCc2ccccc2)[C@@H]1OCc1ccccc1)[C@H]1CC[C@H]([C@H]2CC[C@H]([C@H](O)CCCCCCCCCCCCC3=C[C@H](C)OC3=O)O2)O1`, the pEC50 in assay [3] (Mus musculus, L1210) was 7.30.

`CCCCCC[C@@H](CCC[C@H](OC(C)=O)[C@H]1CC[C@H]([C@H]2CC[C@H]([C@@H](CCCCCCCCCCCCC3=C[C@H](C)OC3=O)OC(C)=O)O2)O1)OC[C@H]1O[C@@H](O)[C@H](O)[C@@H](O)[C@@H]1O`: the pEC50 in assay [1] was 7.96; in assay [3] (Mus musculus, L1210) it was 7.77; in assay [4], 6.47.

In assay [2], `CCCCCC[C@H](O)CCC[C@H](O)[C@H]1CC[C@H]([C@H]2CC[C@H]([C@@H](CCCCCCCCCCCCC3=C[C@H](C)OC3=O)OC[C@H]3O[C@H](OCc4ccccc4)[C@H](OCc4ccccc4)[C@@H](OCc4ccccc4)[C@@H]3OCc3ccccc3)O2)O1` showed an inhibition at 10 µM of 65%.

Regarding `CCCCCC[C@H](O)CCC[C@H](O)[C@H]1CC[C@H]([C@H]2CC[C@H]([C@H](O)CCCCCCCCCCCCC3C[C@H](C)OC3=O)O2)O1` (some centres not stated), the pEC50 in assay [1] is 9.62; in assay [3] (Mus musculus, L1210), above 9.60; in assay [4], 7.80.

Turning to `CCCCCC[C@H](O)CCC[C@H](O)[C@H]1CC[C@H]([C@H]2CC[C@H]([C@H](O)CCCCCCCCCCCCC3=C[C@H](C)OC3=O)O2)O1` [SQUAMOCIN], the pEC50 in assay [1] was 9.62; in assay [3] (Mus musculus, L1210), above 9.60; in assay [4] it was 7.80.

Regarding `CC[C@]1(O)C[C@@H]2CN(CCc3c([nH]c4ccccc34)[C@@](C(=O)OC)(c3cc4c(cc3OC)N(C)[C@H]3[C@@](O)(C(=O)OC)[C@H](OC(C)=O)[C@]5(CC)C=CCN6CC[C@]43[C@@H]65)C2)C1` [VINBLASTINE], the pEC50 in assay [1] was 8.92; in assay [4], above 5.43.
